Test results taken from ChEMBL document CHEMBL1124093, “Peptide derivatives of primaquine as potential antimalarial agents” (J Med Chem, 1988).

Experiments:
Plasmodium cynomolgi [1] = assay: Antimalarial activity against Plasmodium cynomolgi in Rhesus monkeys (Macaca mulatta) at 0.316 mg/kg; cured 0 of 2; type: functional
Mus musculus [2] = assay: Antimalarial activity against Plasmodium berghei in mice (Mus musculus) at 160 mg/kg measured as number of toxic deaths occurring on days 2-5 after infection; type: ADME, organism-based; design: dose 160 mg/kg; conditions: in vivo
Procedure, shortened: (§1)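 Mice infected with blood-induced P. berghei, five animals per group, run by the Osdene et al. method. Doses are expressed as mg primaquine diphosphate/kg. The read-out is the number of deaths attributed to toxicity occurring on days 2-5 after infection.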

Plasmodium cynomolgi [3] = assay: Antimalarial activity against Plasmodium cynomolgi in Rhesus monkeys (Macaca mulatta) at 1 mg/kg; cured 1 of 2
Mus musculus [4] = assay: Antimalarial activity against Plasmodium berghei in mice (Mus musculus) at 640 mg/kg measured as number of toxic deaths occurring on days 2-5 after infection; type: ADME, organism-based; design: dose 640 mg/kg; conditions: in vivo; procedure, shortened: as §1
Mus musculus [5] = assay: Antimalarial activity against Plasmodium berghei in mice (Mus musculus) at 320 mg/kg measured as number of toxic deaths occurring on days 2-5 after infection; type: ADME, organism-based; design: dose 320 mg/kg; conditions: in vivo; procedure, shortened: as §1
Mus musculus [6] = assay: Antimalarial activity against Plasmodium berghei in rodent at 80 mg/Kg measured as mean survival time over control (Delta MST); type: functional

COc1cc(NC(C)CCCN)c2ncccc2c1 (stereo unspecified) [PRIMAQUINE]
Cures (Plasmodium cynomolgi [1]): 0
Toxic deaths (Mus musculus [2]): 2
Cures (Plasmodium cynomolgi [3]): 1
Toxic deaths (Mus musculus [4]): 5
Toxic deaths (Mus musculus [5]): 5
Delta MST (Mus musculus [6]): 9
